Experimental data reported in ChEMBL document CHEMBL1137508, “Pentacyclic triterpenes. Part 5: synthesis and SAR study of corosolic acid derivatives as inhibitors of glycogen phosphorylases” (Bioorg Med Chem Lett, 2007).
The source made the active and inactive calls. The calls are words filed in the database; no cut-off is given here.

Species: Oryctolagus cuniculus
Assay: (§1) Inhibition of rabbit muscle glycogen phosphorylase a
Outline: (§2)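 Rabbit muscle glycogen phosphorylase a activity was measured in the glycogen-synthesis direction by quantifying phosphate released from glucose-1-phosphate. Values are means of three experiments.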

| Activity | Structure (SMILES) |
| --- | --- |
| inactive | C[C@H]1[C@H](C)CC[C@]2(C(=O)O)CC[C@]3(C)C(=CC[C@@H]4[C@@]5(C)C[C@@H](OC(=O)CCC(=O)O)[C@H](OC(=O)CCC(=O)O)C(C)(C)[C@@H]5CC[C@]43C)[C@H]12 |
| inactive | C[C@H]1[C@H](C)CC[C@]2(C(=O)OCC(=O)O)CC[C@]3(C)C(=CC[C@@H]4[C@@]5(C)C[C@@H](O)[C@H](O)C(C)(C)[C@@H]5CC[C@]43C)[C@H]12 |

Target: not listed separately
Assay: as §1
Parameters: species or system Oryctolagus cuniculus
Outline: as §2

| Structure (SMILES) | IC50 |
| --- | --- |
| CCCCCC(=O)O[C@@H]1C[C@]2(C)[C@H]3CC=C4[C@@H]5[C@@H](C)[C@H](C)CC[C@]5(C(=O)O)CC[C@@]4(C)[C@]3(C)CC[C@H]2C(C)(C)[C@H]1O | 3.26 µM |
| CC(=O)O[C@@H]1C[C@]2(C)[C@H]3CC=C4[C@@H]5[C@@H](C)[C@H](C)CC[C@]5(C(=O)O)CC[C@@]4(C)[C@]3(C)CC[C@H]2C(C)(C)[C@H]1O | 37.7 µM |
| CCOC(=O)COC(=O)[C@]12CC[C@@H](C)[C@H](C)[C@H]1C1=CC[C@@H]3[C@@]4(C)C[C@@H](O)[C@H](O)C(C)(C)[C@@H]4CC[C@@]3(C)[C@]1(C)CC2 | 102 µM |
| C[C@H]1[C@H](C)CC[C@]2(C(=O)OCc3ccccc3)CC[C@]3(C)C(=CC[C@@H]4[C@@]5(C)C[C@@H](OC(=O)CCC(=O)O)[C@H](OC(=O)CCC(=O)O)C(C)(C)[C@@H]5CC[C@]43C)[C@H]12 | 722 µM |
| CC(=O)O[C@@H]1C[C@]2(C)[C@H]3CC=C4[C@@H]5[C@@H](C)[C@H](C)CC[C@]5(C(=O)O)CC[C@@]4(C)[C@]3(C)CC[C@H]2C(C)(C)[C@H]1OC(C)=O | 35 µM |
| C[C@H]1[C@H](C)CC[C@]2(C(=O)OCc3ccccc3)CC[C@]3(C)C(=CC[C@@H]4[C@@]5(C)C[C@H](O)[C@H](O)C(C)(C)[C@@H]5CC[C@]43C)[C@H]12 | 108 µM |
| C[C@H]1[C@H](C)CC[C@]2(C(=O)OCn3cccn3)CC[C@]3(C)C(=CC[C@@H]4[C@@]5(C)C[C@@H](O)[C@H](O)C(C)(C)[C@@H]5CC[C@]43C)[C@H]12 | 62.1 µM |
| C[C@H]1[C@H](C)CC[C@]2(C(=O)OCc3ccccc3)CC[C@]3(C)C(=CC[C@@H]4[C@@]5(C)C[C@@H](O)[C@H](O)C(C)(C)[C@@H]5CC[C@]43C)[C@H]12 | 41.2 µM |
| C=CCOC(=O)[C@]12CC[C@@H](C)[C@H](C)[C@H]1C1=CC[C@@H]3[C@@]4(C)C[C@@H](O)[C@H](O)C(C)(C)[C@@H]4CC[C@@]3(C)[C@]1(C)CC2 | 91.2 µM |
| C[C@H]1[C@H](C)CC[C@]2(C(=O)O)CC[C@]3(C)C(=CC[C@@H]4[C@@]5(C)C[C@@H](O)[C@@H](O)C(C)(C)[C@@H]5CC[C@]43C)[C@H]12 [PYGENIC ACID A] | 212 µM |
| CC(=O)OC[C@H]1O[C@@H](OC(=O)[C@]23CC[C@@H](C)[C@H](C)[C@H]2C2=CC[C@@H]4[C@@]5(C)C[C@@H](O)[C@H](O)C(C)(C)[C@@H]5CC[C@@]4(C)[C@]2(C)CC3)[C@H](OC(C)=O)[C@@H](OC(C)=O)[C@@H]1OC(C)=O | 373 µM |
| CCCOC(=O)[C@]12CC[C@@H](C)[C@H](C)[C@H]1C1=CC[C@@H]3[C@@]4(C)C[C@@H](O)[C@H](O)C(C)(C)[C@@H]4CC[C@@]3(C)[C@]1(C)CC2 | 82.5 µM |
| CCC(=O)O[C@@H]1C[C@]2(C)[C@H]3CC=C4[C@@H]5[C@@H](C)[C@H](C)CC[C@]5(C(=O)O)CC[C@@]4(C)[C@]3(C)CC[C@H]2C(C)(C)[C@H]1O | 96.7 µM |
| CCC(=O)O[C@@H]1C[C@]2(C)[C@H]3CC=C4[C@@H]5[C@@H](C)[C@H](C)CC[C@]5(C(=O)O)CC[C@@]4(C)[C@]3(C)CC[C@H]2C(C)(C)[C@H]1OC(=O)CC | 73.7 µM |
| CCCCOC(=O)[C@]12CC[C@@H](C)[C@H](C)[C@H]1C1=CC[C@@H]3[C@@]4(C)C[C@@H](O)[C@H](O)C(C)(C)[C@@H]4CC[C@@]3(C)[C@]1(C)CC2 | 92.1 µM |
| C[C@H]1[C@H](C)CC[C@]2(C(=O)OCc3ccccc3)CC[C@]3(C)C(=CC[C@@H]4[C@@]5(C)C=C(O)C(=O)C(C)(C)[C@@H]5CC[C@]43C)[C@H]12 | 7.31 µM |
| C[C@H]1[C@H](C)CC[C@]2(C(=O)OCc3ccccc3)CC[C@]3(C)C(=CC[C@@H]4[C@@]5(C)C[C@@H]6OC6C(C)(C)[C@@H]5CC[C@]43C)[C@H]12 (single isomer, unassigned) | 69.5 µM |
| C[C@H]1[C@H](C)CC[C@]2(C(=O)OCc3ccccc3)CC[C@]3(C)C(=CC[C@@H]4[C@@]5(C)C[C@@H](O)[C@@H](O)C(C)(C)[C@@H]5CC[C@]43C)[C@H]12 | 324 µM |
| CCOC(=O)[C@]12CC[C@@H](C)[C@H](C)[C@H]1C1=CC[C@@H]3[C@@]4(C)C[C@@H](O)[C@H](O)C(C)(C)[C@@H]4CC[C@@]3(C)[C@]1(C)CC2 | 46.7 µM |

Further lines, results first:

| IC50 | Structure (SMILES) |
| --- | --- |
| 116 µM | C[C@H]1[C@H](C)CC[C@]2(C(=O)O)CC[C@]3(C)C(=CC[C@@H]4[C@@]5(C)C[C@H](O)[C@H](O)C(C)(C)[C@@H]5CC[C@]43C)[C@H]12 |
| 77.9 µM | CCCC(=O)O[C@@H]1C[C@]2(C)[C@H]3CC=C4[C@@H]5[C@@H](C)[C@H](C)CC[C@]5(C(=O)O)CC[C@@]4(C)[C@]3(C)CC[C@H]2C(C)(C)[C@H]1O |
| 33.7 µM | COC(=O)[C@]12CC[C@@H](C)[C@H](C)[C@H]1C1=CC[C@@H]3[C@@]4(C)C[C@@H](O)[C@H](O)C(C)(C)[C@@H]4CC[C@@]3(C)[C@]1(C)CC2 [COROSOLIC ACID METHYL ESTER] |
| 31.8 µM | C[C@H]1[C@H](C)CC[C@]2(C(=O)OCc3ccccc3)CC[C@]3(C)C(=CC[C@@H]4[C@@]5(C)C[C@@H](O)C(=O)C(C)(C)[C@@H]5CC[C@]43C)[C@H]12 |
| 43.4 µM | C[C@H]1[C@H](C)CC[C@]2(C(=O)OCc3ccccc3)CC[C@]3(C)C(=CC[C@@H]4[C@@]5(C)C[C@@H](OS(C)(=O)=O)[C@H](O)C(C)(C)[C@@H]5CC[C@]43C)[C@H]12 |
| 5.1 µM | C[C@H]1[C@H](C)CC[C@]2(C(=O)O)CC[C@]3(C)C(=CC[C@@H]4[C@@]5(C)C[C@@H](OC(=O)c6ccccc6)[C@H](O)C(C)(C)[C@@H]5CC[C@]43C)[C@H]12 |
| 78.7 µM | CCCC(=O)O[C@@H]1C[C@]2(C)[C@H]3CC=C4[C@@H]5[C@@H](C)[C@H](C)CC[C@]5(C(=O)O)CC[C@@]4(C)[C@]3(C)CC[C@H]2C(C)(C)[C@H]1OC(=O)CCC |
| 106 µM | C[C@H]1[C@H](C)CC[C@]2(C(=O)O[C@@H]3O[C@H](CO)[C@@H](O)[C@H](O)[C@H]3O)CC[C@]3(C)C(=CC[C@@H]4[C@@]5(C)C[C@@H](O)[C@H](O)C(C)(C)[C@@H]5CC[C@]43C)[C@H]12 |
| 20 µM | C[C@H]1[C@H](C)CC[C@]2(C(=O)O)CC[C@]3(C)C(=CC[C@@H]4[C@@]5(C)C[C@@H](O)[C@H](O)C(C)(C)[C@@H]5CC[C@]43C)[C@H]12 [COROSOLIC ACID] |
| 444 µM | Cc1ccc(S(=O)(=O)O[C@@H]2C[C@]3(C)[C@H]4CC=C5[C@@H]6[C@@H](C)[C@H](C)CC[C@]6(C(=O)OCc6ccccc6)CC[C@@]5(C)[C@]4(C)CC[C@H]3C(C)(C)[C@H]2O)cc1 |
